Measurements reported in ChEMBL document CHEMBL1126829, “Synthesis and relative potencies of new constrained CRF antagonists” (1993).
Where a SMILES comes first, the peptide text is derived from it. [ ]: non-standard residue; d: D form. NMeL = CN[C@@H](CC(C)C)C(=O)O; NMeA = CN[C@@H](C)C(=O)O

Assays:
Rattus norvegicus [1] = organism: Rattus norvegicus; assay: Percent intrinsic activity was determined in rat pituitary cells; assay type: functional, Pituitary gland cell
Rattus norvegicus [2] = organism: Rattus norvegicus; assay: Compound was tested in vitro to antagonize CRF-induced release of ACTH by rat pituitary cells in culture; assay type: functional, Pituitary gland cell
How it was run: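 Collagenase-dispersed rat anterior pituitary cells were grown in monolayer culture for 3–5 days. Cells were then incubated for 3 h with peptide at several doses against 1 nM CRF stimulation (n = 3). ACTH secreted into the medium was measured by double-antibody RIA. Relative potencies were derived from the dose-response curves.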

Compound | IA (Rattus norvegicus [1]) [%] | Potency (Rattus norvegicus [2])
CCCC[C@H](NC(=O)[C@H](CCC(=O)O)NC(=O)[C@H](CC(C)C)NC(=O)[C@@H](NC(=O)[C@H](CCC(=O)O)NC(=O)[C@H](CCCN=C(N)N)NC(=O)[C@H](CC(C)C)NC(=O)[C@](C)(CC(C)C)NC(=O)[C@H](Cc1c[nH]cn1)NC(=O)[C@H](N)Cc1ccccc1)C(C)C)C(=O)N[C@@H](C)C(=O)N[C@@H](CCCN=C(N)N)C(=O)NC(C)(C)C(=O)N[C@@H](CCC(=O)O)C(=O)N[C@@H](CCC(N)=O)C(=O)N[C@@H](CC(C)C)C(=O)NC(C)(C)C(=O)N[C@@H](CCC(N)=O)C(=O)N[C@@H](CCC(N)=O)C(=O)NC(C)(C)C(=O)N[C@@H](Cc1c[nH]cn1)C(=O)N[C@@H](CO)C(=O)N[C@@H](CC(N)=O)C(=O)N[C@@H](CCCN=C(N)N)C(=O)N[C@@H](CCCCN)C(=O)N[C@@H](CC(C)C)C(=O)N[C@@H](CCCC)C(=O)N[C@@H](CCC(=O)O)C(=O)N[C@H](C(=O)N[C@H](C(N)=O)[C@@H](C)CC)[C@@H](C)CC | 23 | –
CCCC[C@H](NC(=O)[C@H](CCC(=O)O)NC(=O)[C@H](CC(C)C)NC(=O)[C@@H](NC(=O)[C@H](CCC(=O)O)NC(=O)[C@H](CCCN=C(N)N)NC(=O)[C@](C)(CC(C)C)NC(=O)[C@H](CC(C)C)NC(=O)[C@H](Cc1c[nH]cn1)NC(=O)[C@H](N)Cc1ccccc1)C(C)C)C(=O)N[C@@H](C)C(=O)N[C@@H](CCCN=C(N)N)C(=O)NC(C)(C)C(=O)N[C@@H](CCC(=O)O)C(=O)N[C@@H](CCC(N)=O)C(=O)N[C@@H](CC(C)C)C(=O)NC(C)(C)C(=O)N[C@@H](CCC(N)=O)C(=O)N[C@@H](CCC(N)=O)C(=O)NC(C)(C)C(=O)N[C@@H](Cc1c[nH]cn1)C(=O)N[C@@H](CO)C(=O)N[C@@H](CC(N)=O)C(=O)N[C@@H](CCCN=C(N)N)C(=O)N[C@@H](CCCCN)C(=O)N[C@@H](CC(C)C)C(=O)N[C@@H](CCCC)C(=O)N[C@@H](CCC(=O)O)C(=O)N[C@H](C(=O)N[C@H](C(N)=O)[C@@H](C)CC)[C@@H](C)CC | 8 | –
CSCC[C@H](NC(=O)[C@H](CCC(=O)O)NC(=O)[C@H](CCCN=C(N)N)NC(=O)[C@H](CC(C)C)N(C)C(=O)[C@H](CC(C)C)NC(=O)[C@H](Cc1c[nH]cn1)NC(=O)[C@H](Cc1ccccc1)NC(=O)[C@@H](NC(=O)[C@H](CC(C)C)N(C)C(=O)[C@@H](N)CC(=O)O)[C@@H](C)O)C(=O)N[C@@H](CC(C)C)C(=O)N[C@@H](CCC(=O)O)C(=O)N[C@@H](CCSC)C(=O)N(C)[C@@H](C)C(=O)N[C@@H](CCCCN)C(=O)N[C@@H](C)C(=O)N[C@@H](CCC(=O)O)C(=O)N[C@@H](CCC(N)=O)C(=O)N(C)[C@@H](CC(C)C)C(=O)N[C@@H](C)C(=O)N[C@@H](CCC(=O)O)C(=O)N[C@@H](CCC(N)=O)C(=O)N[C@@H](C)C(=O)N(C)[C@@H](C)C(=O)N[C@@H](CC(C)C)C(=O)N[C@@H](CC(N)=O)C(=O)N[C@@H](CCCN=C(N)N)C(=O)N[C@@H](CC(C)C)C(=O)N(C)[C@@H](CC(C)C)C(=O)N[C@@H](CC(C)C)C(=O)N[C@@H](CCC(=O)O)C(=O)N[C@@H](CCC(=O)O)C(=O)N(C)[C@@H](C)C(N)=O (H-D[NMeL]TFHL[NMeL]REMLEM[NMeA]KAEQ[NMeL]AEQA[NMeA]LNRL[NMeL]LEE[NMeA]-NH2) | 0 | 0
H-DLTFHLLREMLEMAKAEQEAEQAALNRLLLEEA-NH2 | 14 | 0.12
